Source: ChEMBL document CHEMBL4680257, “Discovery of novel NF-кB inhibitor based on scaffold hopping: 1,4,5,6,7,8-hexahydropyrido[4,3-d]pyrimidine” (Eur J Med Chem, 2020)

Key:
[1] = test system: RAW264.7; assay: Antiinflammatory activity against mouse RAW264.7 cells assessed as LPS-induced TNF-alpha at 30 uM pretreated for 2 hrs followed by LPS stimulation and measured after 22 hrs by ELISA (reference value: 0 %); type: functional; settings: time 24 hrs
How it was run: (§1)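 Mouse RAW264.7 macrophages were pretreated with compound for 2 h, then stimulated with LPS (1.0 µg/mL) for 22 h. Culture medium was centrifuged at 1000 rpm for 10 min, and secreted TNF-α and IL-6 were each quantified by ELISA kit. Inhibition rates are means of three replicates.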

[2] = test system: RAW264.7; assay: Antiinflammatory activity against mouse RAW264.7 cells assessed as LPS-induced IL-6 at 30 uM pretreated for 2 hrs followed by LPS stimulation and measured after 22 hrs by ELISA (reference value: 0 %); type: functional; settings: time 24 hrs; how it was run: as §1
[3] = test system: RAW264.7; assay: Antiinflammatory activity against mouse RAW264.7 cells assessed as LPS-induced TNF-alpha at 5 uM pretreated for 2 hrs followed by LPS stimulation and measured after 22 hrs by ELISA (reference value: 0 %); type: functional; settings: time 24 hrs
[4] = test system: RAW264.7; assay: Antiinflammatory activity against mouse RAW264.7 cells assessed as LPS-induced IL-6 at 5 uM pretreated for 2 hrs followed by LPS stimulation and measured after 22 hrs by ELISA relative to control (reference value: 0 %); type: functional; settings: time 24 hrs
[5] = test system: RAW264.7; assay: Cytotoxicity against mouse RAW264.7 cells assessed as reduction in cell viability at 5 uM incubated for 24 hrs by MTT assay; type: cell-based; settings: raw264.7, 24 h
[6] = test system: HepG2; assay: Cytotoxicity against human HepG2 cells assessed as reduction in cell viability incubated for 24 hrs by MTT assay; type: functional, cell-based; settings: HepG2, 24 h
How it was run: (§2)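 Cells kept at 37 °C in 5% CO₂. HepG2 grown in DMEM with 10% serum; HHL-5, LO2 and SMMC-7721 in 1640 medium with 10% serum. Seeded, grown 24 h, then exposed 24 h to 10, 5, 2.5, 1.25, 0.625 and 0.3125 µg/mL. MTT (5 mg/mL) added for 4 h at 37 °C; formazan dissolved in DMSO, OD read at 570 nm. IC50 averaged from three replicates.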

[7] = Cytotoxicity against human HHL-5 cells assessed as reduction in cell viability incubated for 24 hrs by MTT assay; type: cell-based; settings: HHL-5, 24 h; how it was run: as §2
[8] = test system: L02; assay: Cytotoxicity against human L02 cells assessed as reduction in cell viability incubated for 24 hrs by MTT assay; type: cell-based; settings: L02, 24 h; how it was run: as §2
[9] = test system: SMMC-7721; assay: Cytotoxicity against human SMMC-7721 cells assessed as reduction in cell viability incubated for 24 hrs by MTT assay; type: functional, cell-based; settings: SMMC-7721, 24 h; how it was run: as §2

Structure (SMILES)	inhibition at 30 µM [1] [%]	inhibition at 30 µM [2] [%]	inhibition at 5 µM [3] [%]	inhibition at 5 µM [4] [%]	Activity [5]	IC50 [6] [µM]	IC50 [7] [µM]	IC50 [8] [µM]	IC50 [9] [µM]
S=C(S)N1CCCC1 [PYRROLIDINE DITHIOCARBAMATE]	66.5	56.9							
Cl.NC1=NC(c2cccc(F)c2)C2=C(N1)/C(=C/c1cccc(F)c1)CN(S(=O)(=O)c1ccc(F)cc1)C2 (stereo unspecified)			71.6	74.9	Non-Toxic	12.4	12.9	18.8	4.8
Cl.N#Cc1ccc(S(=O)(=O)N2CC3=C(NC(N)=NC3c3ccccc3F)/C(=C/c3ccccc3F)C2)cc1 (stereo unspecified)			62.9	71.2	Non-Toxic	11.7	29	12	19
Cl.NC1=NC(c2ccc(F)cc2)C2=C(N1)/C(=C/c1ccc(F)cc1)CN(S(=O)(=O)c1ccc(F)cc1)C2 (stereo unspecified)			72.3	71.4	Non-Toxic	4.1	11.1	13.3	17.1
Cl.NC1=NC(c2ccc(F)cc2)C2=C(N1)/C(=C/c1ccc(F)cc1)CN(S(=O)(=O)c1ccc(C(F)(F)F)cc1)C2 (stereo unspecified)			87.5	81.7	Non-Toxic	3.3	24.4	15.4	3.8
Cl.NC1=NC(c2cccc(F)c2)C2=C(N1)/C(=C/c1cccc(F)c1)CN(S(=O)(=O)c1ccc(Br)cc1)C2 (stereo unspecified)			69.3	71	Non-Toxic	10.6	13	10.1	6.3
Cl.NC1=NC(c2ccccc2F)C2=C(N1)/C(=C/c1ccccc1F)CN(S(=O)(=O)c1ccccc1)C2 (stereo unspecified)			46.9	40.5	Non-Toxic	9.9	9.9	11.2	8.5
Cl.NC1=NC(c2ccc(F)cc2)C2=C(N1)/C(=C/c1ccc(F)cc1)CN(S(=O)(=O)c1ccc([N+](=O)[O-])cc1)C2 (stereo unspecified)			65.9	66.8	Non-Toxic	9.4	10.3	12.5	19.1
Cl.N#Cc1ccc(S(=O)(=O)N2CC3=C(NC(N)=NC3c3cccc(F)c3)/C(=C/c3cccc(F)c3)C2)cc1 (stereo unspecified)			74.5	73	Non-Toxic	3.5	18.9	17.2	4.2
Cl.NC1=NC(c2ccccc2F)C2=C(N1)/C(=C/c1ccccc1F)CN(S(=O)(=O)c1ccc(Cl)cc1)C2 (stereo unspecified)			83	81.5	Non-Toxic	12.2	9.1	11.5	4.9
Cl.NC1=NC(c2ccc(F)cc2)C2=C(N1)/C(=C/c1ccc(F)cc1)CN(S(=O)(=O)c1ccc(Br)cc1)C2 (stereo unspecified)			58.1	64.3	Non-Toxic	5.6	18.3	18.3	12.2
Cc1ccc(S(=O)(=O)N2CC3=C(NC(N)=NC3c3ccccc3F)/C(=C/c3ccccc3F)C2)cc1.Cl (stereo unspecified)			44	56.8	Non-Toxic	13.1	9.6	11.5	7.3
Cl.NC1=NC(c2cccc(F)c2)C2=C(N1)/C(=C/c1cccc(F)c1)CN(S(=O)(=O)c1ccc(Cl)cc1)C2 (stereo unspecified)			57.7	75.9	Non-Toxic	15	12	15.1	5.5
Cl.NC1=NC(c2ccc(F)cc2)C2=C(N1)/C(=C/c1ccc(F)cc1)CN(S(=O)(=O)c1ccc(Cl)cc1)C2 (stereo unspecified)			48.4	54.8	Non-Toxic	7.6	27.1	16.7	12
Cl.NC1=NC(c2cccc(F)c2)C2=C(N1)/C(=C/c1cccc(F)c1)CN(S(=O)(=O)c1ccc([N+](=O)[O-])cc1)C2 (stereo unspecified)			58.8	78.5	Non-Toxic	30.6	30.5	42.4	12.3
Cl.NC1=NC(c2cccc(F)c2)C2=C(N1)/C(=C/c1cccc(F)c1)CN(S(=O)(=O)c1ccccc1)C2 (stereo unspecified)			54	56.3	Non-Toxic	3.7	11.3	37.8	12.8
Cl.NC1=NC(c2ccccc2F)C2=C(N1)/C(=C/c1ccccc1F)CN(S(=O)(=O)c1ccc(C(F)(F)F)cc1)C2 (stereo unspecified)			84.4	82.3	Non-Toxic	3.9	20.8	22	3.5
Cl.N#Cc1ccc(S(=O)(=O)N2CC3=C(NC(N)=NC3c3ccc(F)cc3)/C(=C/c3ccc(F)cc3)C2)cc1 (stereo unspecified)			45.9	51.1	Non-Toxic	11.7	26.7	18.6	42.7
